Calls of active or inactive are those of the source.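 The calls were made as follows, unless noted: active = viability loss from added drug above about 55%, and viability with drug at most 40%, in both replicates (limit read from the data, passing the limit was not always enough); inconclusive = both conditions met in only one replicate; inactive = neither replicate meets both conditions.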
Columns and labels:
[1] = Her2 expression decrease, cell viability multiplex – SKBR3 breast tumor cells, AlphaScreen, ATP viability, primary screen (AID 461;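 active = Her2 level under about 52% in both replicate screens, with viability over 70% of control, limit read from the data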;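 as to Her2 level: lower value means less Her2 protein in the cells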;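 as to viability: percent of carrier control wells set as 100% viability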); settings: SKBR3 Her2 protein level, 18-24 h, measured here: SKBR3 viability, ATP luminescence, at 10 µM
[2] = molecular target: Receptor tyrosine-protein kinase erbB-2 (Homo sapiens) (UniProt P04626); test: as above; settings: 18-24 h, at 10 µM, stronger effect = lower value
Chain of Receptor tyrosine-protein kinase erbB-2 (Homo sapiens) (P04626 whole entry, looked up): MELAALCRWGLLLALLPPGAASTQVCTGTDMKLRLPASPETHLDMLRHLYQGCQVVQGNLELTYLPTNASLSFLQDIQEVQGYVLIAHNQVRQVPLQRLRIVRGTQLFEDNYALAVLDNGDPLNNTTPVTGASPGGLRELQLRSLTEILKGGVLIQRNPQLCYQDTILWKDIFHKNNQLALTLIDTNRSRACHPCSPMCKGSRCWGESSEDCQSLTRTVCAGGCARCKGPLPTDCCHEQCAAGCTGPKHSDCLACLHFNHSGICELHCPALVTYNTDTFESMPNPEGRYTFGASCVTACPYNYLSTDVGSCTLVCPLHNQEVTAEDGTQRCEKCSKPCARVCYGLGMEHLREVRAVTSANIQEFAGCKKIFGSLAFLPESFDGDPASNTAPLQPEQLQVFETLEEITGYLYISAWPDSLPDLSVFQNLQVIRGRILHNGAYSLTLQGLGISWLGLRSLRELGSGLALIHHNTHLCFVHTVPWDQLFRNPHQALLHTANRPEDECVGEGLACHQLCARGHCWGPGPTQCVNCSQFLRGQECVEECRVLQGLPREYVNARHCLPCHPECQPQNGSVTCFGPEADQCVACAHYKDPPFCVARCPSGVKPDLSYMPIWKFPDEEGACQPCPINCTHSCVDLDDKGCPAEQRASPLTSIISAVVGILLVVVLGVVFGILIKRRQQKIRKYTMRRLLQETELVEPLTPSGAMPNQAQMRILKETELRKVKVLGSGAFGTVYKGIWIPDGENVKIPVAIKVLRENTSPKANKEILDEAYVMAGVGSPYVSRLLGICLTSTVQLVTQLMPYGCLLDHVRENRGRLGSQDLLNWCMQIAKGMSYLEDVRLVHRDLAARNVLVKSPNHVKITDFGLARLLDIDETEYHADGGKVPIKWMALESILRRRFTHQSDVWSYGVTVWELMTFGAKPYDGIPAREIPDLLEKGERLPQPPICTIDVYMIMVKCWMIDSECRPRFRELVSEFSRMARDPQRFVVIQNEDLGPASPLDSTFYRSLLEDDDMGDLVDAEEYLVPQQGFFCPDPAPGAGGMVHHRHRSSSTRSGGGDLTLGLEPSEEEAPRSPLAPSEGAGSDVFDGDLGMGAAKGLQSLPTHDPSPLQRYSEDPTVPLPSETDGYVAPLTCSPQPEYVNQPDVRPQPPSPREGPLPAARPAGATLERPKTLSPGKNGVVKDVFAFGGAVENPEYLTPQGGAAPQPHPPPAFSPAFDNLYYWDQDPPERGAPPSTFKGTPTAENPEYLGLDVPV

[3] = reduced viability of SK-BR-3 breast cancer cells – cell-based, 24 h, human, pilot screen (AID 572;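 active = viability at or below 10% of carrier control in both of two separate runs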;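 also: compound exposure lasted between 18 and 24 h rather than exactly 24 h; 100% = carrier-treated control wells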); settings: SK-BR-3 viability, CellTiter-Glo luminescence, at 10 µM, stronger effect = lower value
[4] = HUVEC growth inhibition – cell-based, human, primary screen (AID 575;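 active = viability at or below 30% in both replicate assays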;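 also: 100% = median of untreated cell wells with 0.1% DMSO on each plate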); settings: HUVEC proliferation, CellTiter-Glo luminescence, 72 h; at 10 µM; stronger effect = lower value
Method in brief: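 material = primary HUVEC, no more than 12 passages | input = 1250 cells per well | controls = vehicle and MePR control wells | measured by = CTG luminescence | times = 72 h compound incubation | format = collagen-coated 384-well format | read-out = % viability vs DMSO wells | doses = single 10 µM dose, 0.1% DMSO, from 5x medium stock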

[5] = H69AR cell proliferation blockers – human, duplicate replicates, primary screen (AID 580;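 active = viability at or under a set limit in both replicates, limit being median viability minus 3 SD, cut at about 48% in these data, passing the limit was not always enough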;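 also: 100% = mean luminescence of untreated wells and 0% = no signal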); settings: H69AR lung tumor cells viability, ATP luminescence, 72 h; at 10 µM; stronger effect = lower value
[6] = MRP1 drug-resistance reversers in H69AR cells – cell-based, doxorubicin co-treatment, pilot screen (AID 601); settings: CellTiter-Glo, 72 h, at 10 µM; for differential viability (reversal): stronger effect = higher value
[7] = yeast transport mutant growth inhibition pilot in 384-well plates, post-Golgi transport modulator project (AID 636; in the data active = inhibition above about 31%); settings: absorbance 615 nm, about 18 h, stronger effect = higher value
[8] = growth suppression of yeast trafficking mutant, preliminary HTS, modulators of trafficking downstream of Golgi apparatus project, 1536-format plate, OD 615 nm (AID 637; in the data active = inhibition above about 30%); settings: yeast transport mutant growth, absorbance 615 nm, 18 h; stronger effect = higher value
[9] = H69AR cells + 2 uM doxorubicin, measured here: viability with 2 uM doxorubicin, stronger effect = lower value
[10] = H69AR cells, compound alone cytotoxicity

Row | SMILES | viability [1] [%] | Her2 level [2] | viability [3] | viability [4] | viability [5] | differential viability (reversal) ([6]; H69AR cells + 2 uM doxorubicin) | viability [6, 9] [%] | viability [6, 10] [%] | inhibition [7] | inhibition [8]
1 | CCOC(=O)N1CCC(NC(=O)CCc2c(C)nc3c(c(C)nn3C(C)(C)C)c2C)CC1 | 91 | 78.5% (inactive) | 91% (inactive) | 82.2% (inactive) | 85.1% (inactive) | 1.25% (inactive) | 83.9 | 85.1 | -4.61% (inactive) | -3.02% (inactive)
2 | CCc1ccc(C2CC(c3ccccc3)n3ncnc3N2)cc1 (stereo not given) | 80 | 86% (inactive) | 80% (inactive) | 83.1% (inactive) | 88.1% (inactive) | 3.85% (inactive) | 84.3 | 88.1 | 3.59% (inactive) | 0.67% (inactive)
3 | Cc1ccc(-c2nnn(CC(=O)N(Cc3cccs3)C(C(=O)NC(C)(C)C)c3ccc(C)o3)n2)o1 (stereo not given) | 86.5 | 96.5% (inactive) | 86.5% (inactive) | 93.4% (inactive) | 79% (inactive) | 3.37% (inactive) | 75.7 | 79 | -0.77% (inactive) | -5.67% (inactive)
4 | CC(C)(C)NC(=O)COC(=O)c1ccc(O)cc1 | 100 | 104% (inactive) | 100% (inactive) | 103% (inactive) | 98.9% (inactive) | -3.93% (inactive) | 103 | 98.9 | -2.99% (inactive) | -1.27% (inactive)
5 | Cc1oc(C(=O)O)cc1CSCc1cc(C(=O)O)c(C)o1 | 104 | 94.5% (inactive) | 104% (inactive) | 92.9% (inactive) | 103% (inactive) | 1.31% (inactive) | 102 | 103 | -3.51% (inactive) | -1.48% (inactive)
6 | O=C(c1ccc2c(c1)OCCO2)C1CCN(C(=O)c2ccc(F)cc2)CC1 | 102 | 111% (inactive) | 102% (inactive) | 93.7% (inactive) | 83.8% (inactive) | -16.2% (inactive) | 99.9 | 83.8 | -6.35% (inactive) | -3.11% (inactive)
7 | O=C(CSc1nnc2ncccn12)N1CCCCCC1 | 102 | 85% (inactive) | 102% (inactive) | 103% (inactive) | 107% (inactive) | 15.6% (inactive) | 91.3 | 107 | -3.84% (inactive) | -7.3% (inactive)
8 | CCOC(=O)c1c(NC(=O)CSc2nnc(-c3ccc(OC)cc3)o2)sc2c1CCC2 | 88 | 100% (inactive) | 88% (inactive) | 76.1% (inactive) | 82.1% (inactive) | -8.29% (inactive) | 90.4 | 82.1 | -0.26% (inactive) | -1.77% (inactive)
9 | O=C(Nc1cccnc1N1CCOCC1)c1ccco1 | 110 | 86% (inactive) | 110% (inactive) | 115% (inactive) | 92% (inactive) | 7.89% (inactive) | 84.2 | 92 | -7.3% (inactive) | -4.67% (inactive)
10 | CCC(CO)Nc1ncnc2c1cnn2-c1ccc(Cl)cc1 (stereo not given) | 94.5 | 126% (inactive) | 94.5% (inactive) | 91.7% (inactive) | 93.7% (inactive) | 13.5% (inactive) | 80.2 | 93.7 | -5.73% (inactive) | -5% (inactive)
11 | CN1CCCN(CC(O)COCc2cccs2)CC1 (stereo not given) | 89.5 | 84% (inactive) | 89.5% (inactive) | 87.3% (inactive) | 111% (inactive) | 14.2% (inactive) | 96.6 | 111 | -5.54% (inactive) | -1.8% (inactive)
12 | COc1ccc(OCC(=O)N2CCN(C(=O)Cc3ccccc3)CC2)cc1 | 90 | 96% (inactive) | 90% (inactive) | 101% (inactive) | 84.6% (inactive) | -12.1% (inactive) | 96.7 | 84.6 | 0% (inactive) | 23.2% (inactive)
13 | Brc1ccc(-c2csc(/N=C/N3CCOCC3)n2)cc1 | 113 | 100% (inactive) | 113% (inactive) | 85% (inactive) | 97.6% (inactive) | 5.1% (inactive) | 92.5 | 97.6 | -4.4% (inactive) | -7.1% (inactive)
14 | C=CCn1c(Cc2cccs2)nnc1SCC(=O)Nc1ccc(OC)c(OC)c1 | 108 | 109% (inactive) | 108% (inactive) | 89.6% (inactive) | 85.3% (inactive) | -5.02% (inactive) | 90.3 | 85.3 | -5.06% (inactive) | 0% (inactive)
15 | CCN1C(=O)/C(=C2\C=Cc3ccccc3N2CC)OC1=S | 95.5 | 100% (inactive) | 95.5% (inactive) | 85.9% (inactive) | 72% (inactive) | 7.3% (inactive) | 64.7 | 72 | -4.23% (inactive) | 2.33% (inactive)
16 | COC(=O)[C@H](C)NC(=O)NCc1ccc(F)cc1 | 102 | 95% (inactive) | 102% (inactive) | 102% (inactive) | 95.3% (inactive) | -8.8% (inactive) | 104 | 95.3 | -2.21% (inactive) | -1.43% (inactive)

Row | SMILES | viability [1] [%] | Her2 level [2] | viability [3] | viability [4] | viability [5] | differential viability (reversal) ([6]; H69AR cells + 2 uM doxorubicin) | viability [6, 9] [%] | viability [6, 10] [%] | inhibition [7] | inhibition [8]
17 | COc1cccc(CN2CCN(C(=O)CC(C)C)CC2)c1 | 92.5 | 76% (inactive) | 92.5% (inactive) | 87.4% (inactive) | 86.4% (inactive) | -2.34% (inactive) | 88.7 | 86.4 | 0.77% (inactive) | -0.83% (inactive)
18 | COc1cc(C(=O)N2CCC(NC(=O)C(Cc3ccc(C)cc3)NC(C)=O)CC2)cc(OC)c1OC (stereo not given) | 92 | 86% (inactive) | 92% (inactive) | 97.8% (inactive) | 98% (inactive) | 7.71% (inactive) | 90.3 | 98 | -2.84% (inactive) | 0.16% (inactive)
19 | COc1cccc(NC(=O)CN2CCN(c3ccccc3F)CC2)c1 | 90 | 88.5% (inactive) | 90% (inactive) | 107% (inactive) | 94.9% (inactive) | 1.8% (inactive) | 93.1 | 94.9 | -4.4% (inactive) | 35.6% (active)
20 | C=CCN(C(=O)CNS(=O)(=O)c1ccccc1)C(C(=O)NCCOC)c1ccncc1 (stereo not given) | 100 | 103% (inactive) | 100% (inactive) | 97.6% (inactive) | 102% (inactive) | 5.81% (inactive) | 96.3 | 102 | -4.27% (inactive) | -9.84% (inactive)
21 | CS(=O)(=O)NCc1ccc(C(=O)NCc2ccccc2)cc1 | 101 | 97% (inactive) | 101% (inactive) | 83.5% (inactive) | 113% (inactive) | 18.6% (inactive) | 94.4 | 113 | -4.47% (inactive) | 4% (inactive)
22 | Cc1cc(/C=N/n2cnnc2)c(C)n1-c1ccc(Cl)cc1Cl | 99.5 | 64.5% (inactive) | 99.5% (inactive) | 92.3% (inactive) | 90.6% (inactive) | 10.1% (inactive) | 80.5 | 90.6 | -5.54% (inactive) | -6.17% (inactive)
23 | CCNC(=O)CC1C(=O)N(c2ccccc2)C(=O)N1Cc1ccc(OC)cc1 (stereo not given) | 94.5 | 100% (inactive) | 94.5% (inactive) | 91.9% (inactive) | 94.8% (inactive) | 5.68% (inactive) | 89.1 | 94.8 | -3.68% (inactive) | -2.91% (inactive)
24 | CCc1ccc(NS(=O)(=O)c2cccs2)cc1 | 97.5 | 102% (inactive) | 97.5% (inactive) | 101% (inactive) | 96% (inactive) | 2% (inactive) | 94 | 96 | -2.24% (inactive) | 1.48% (inactive)
25 | CCN1C(=O)OC2(CCCCC2)C1(C)O (stereo not given) | 107 | 93.5% (inactive) | 107% (inactive) | 101% (inactive) | 105% (inactive) | 11.4% (inactive) | 94.1 | 105 | 0.13% (inactive) | -7.27% (inactive)
26 | CCC(c1nnc(SCC(=O)NCC2CCCO2)n1Cc1ccccc1)N(C)C (stereo not given) | 98.5 | 98% (inactive) | 98.5% (inactive) | 96.8% (inactive) | 89.2% (inactive) | 5.86% (inactive) | 83.3 | 89.2 | -7.47% (inactive) | -1.61% (inactive)
27 | CSc1nnc2n(CCc3ccccc3)c(=O)c3c4c(sc3n12)CCCC4 | 104 | 94% (inactive) | 104% (inactive) | 96.3% (inactive) | 102% (inactive) | 25.7% (inactive) | 76 | 102 | -1.45% (inactive) | 0.16% (inactive)
28 | CS(=O)(=O)N(CC(=O)NCc1ccccn1)c1ccc2c(c1)OCCO2 | 104 | 104% (inactive) | 104% (inactive) | 96.8% (inactive) | 97.8% (inactive) | 9.83% (inactive) | 87.9 | 97.8 | -6.93% (inactive) | 4.35% (inactive)
29 | CCCOC(=O)c1[nH]c2c(c1C)C(=O)CC(c1ccc(OC)c(OC)c1)C2 (stereo not given) | 99 | 151% (inactive) | 99% (inactive) | 84.7% (inactive) | 96% (inactive) | 0.765% (inactive) | 95.3 | 96 | 2.63% (inactive) | -11.2% (inactive)
30 | COc1ccc2c(c1)CCc1c(C(=O)N3CCCc4ccccc43)noc1-2 | 98 | 87% (inactive) | 98% (inactive) | 80.8% (inactive) | 81.1% (inactive) | 3% (inactive) | 78.1 | 81.1 | -6.05% (inactive) | -8.91% (inactive)
31 | O=C1CCn2nc(-c3ccc(Cl)cc3)cc2N1 | 106 | 96% (inactive) | 106% (inactive) | 31.3% (inactive) | 97.8% (inactive) | 5.93% (inactive) | 91.8 | 97.8 | -2.18% (inactive) | 1.83% (inactive)
